Data: PubChem BioAssay AID602189 (Broad Institute, 2012)
Inconclusive results are not listed. Calls of active or inactive are those of the source.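 How the source made its calls: active means signal drop in every repeat run, with half-maximal concentration at most twice the top valid concentration; inconclusive means the separate test runs give conflicting calls; inactive means inactive in every test run.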

Tests used:
[1] = tested on: C. albicans CaCi-17 growth, Alamar Blue fluorescence, 48 h; assay: C. albicans CaCi-17 growth inhibition, confirmation, clinical isolate, Alamar Blue, dry powder (AID 602189)
Procedure, shortened: (§1)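 Assay system: fluconazole-resistant clinical isolate CaCi-17, whole fungal cells; medium: MOPS-buffered RPMI 1640 with uridine and glucose; times: 48 h at 37 °C, unshaken; technique: Alamar Blue fluorescence, 1:40 in PBS, read after 2 h; read-out: growth inhibition, shown by reduced Alamar Blue fluorescence; control set: amphotericin B at 10 µM as positive control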

[2] = as above; details: C. albicans CaCi-17 growth, Alamar Blue fluorescence, 48 h; at 26 µM (top of the series)
Procedure, shortened: as §1

SMILES	AC50 [1] [µM]	activity change, negative = inhibition [2]
CN1CCN(C(c2ccc(C(F)(F)F)cc2)c2ccc3cccnc3c2O)CC1 (stereo not drawn)	7.72	–
C=CCNC(=S)N/N=C(\C)c1ccccn1	–	-32.2% (inactive)
O=C(Nc1nc(-c2ccccc2)cs1)c1ccc(Br)s1	–	-6.92% (inactive)
O=C(Nc1nnc(-c2ccc3c(c2)CCCC3)o1)c1ccc(Cl)cc1Cl	17.3	–
Oc1c(C(c2ccc(Cl)cc2)N2CCCC2)ccc2cccnc12 (stereo not drawn)	8.73	–
CCOC(=O)N1C(=O)C2(CCCCC2)N(c2ccc(C)cc2)C1=S	–	-10.2% (inactive)
O=C(Nc1nc(-c2ccc3c(c2)CCCC3)cs1)c1ccccc1	–	-2.83% (inactive)
Oc1c(C(c2ccccc2Cl)N2CCCCC2)ccc2cccnc12 (stereo not drawn)	11.7	–
O=C(NNC(=S)Nc1ccc(Cl)c(Cl)c1)c1ccccn1	1.86	–
C/C(=N\NC(=O)c1cc2ccccc2cc1O)c1ccccn1	5.54	–
O=C(Nc1nc(-c2ccccn2)cs1)c1ccccc1	–	57.1% (inactive)
O=C(Oc1c(Cl)cc(Cl)c2cccnc12)c1ccco1	1.5	–
NC(=O)c1cccc(C(=O)Nc2nc(-c3ccc4c(c3)CCCC4)cs2)c1	–	21.1% (inactive)
O=C(Nc1nc(-c2ccccn2)cs1)c1ccc(Br)s1	4.94	–
O=C(Nc1nnc(-c2ccc3c(c2)CCCC3)o1)c1ccccc1	25.9	–
Oc1c(CN2CCc3ccccc3C2)cc(Cl)c2cccnc12	5.46	–
Cc1ccc(C(=O)Nc2nnc(-c3ccccc3)o2)cc1C	–	-7.38% (inactive)
O=C(Nc1nc(-c2ccccn2)cs1)c1ccc(Cl)s1	10.5	–
